In ChEMBL document CHEMBL3352510, “Anti-Inflammatory Spirostanol and Furostanol Saponins from Solanum macaonense” (J Nat Prod, 2014):
The source made the active and inactive calls. The rule behind the calls is not given here.

Columns and labels:
Neutrophil [1] = assay: Inhibition of FMLP/CB-stimulated superoxide production in human neutrophils preincubated for 5 mins before FMLP/CB treatment by spectrophotometry; format: functional, cell-based
Procedure, shortened: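 Neutrophils equilibrated with ferricytochrome c (0.5 mg/mL) and 1 mM Ca2+ at 37 °C for 2 min, treated with compound for 5 min, primed with cytochalasin B (1 μg/mL) for 3 min, then stimulated with FMLP 100 nM for 10 min. IC50 given as mean ± SEM, n = 3 or 4. Diphenyleneiodonium as positive control.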

Neutrophil [2] = assay: Inhibition of FMLP/CB-stimulated elastase release in human neutrophils preincubated for 5 mins before FMLP/CB treatment using MeO-Suc-Ala-Ala-Pro-Val-pnitroanilide by spectrophotometry; format: functional, cell-based
Procedure, shortened: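 Neutrophils, after hypotonic lysis of erythrocytes, kept in Ca2+-free HBSS pH 7.4. Equilibrated 2 min at 37 °C with MeO-Suc-Ala-Ala-Pro-Val-p-nitroanilide (100 μM), given compound for 5 min, then activated with FMLP 100 nM plus cytochalasin B 0.5 μg/mL. Absorbance at 405 nm tracked continuously and expressed as percent of drug-free activated control. IC50 reported as mean ± SEM, n = 3 or 4. Sivelestat as positive control.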

[3] = Cytotoxicity against human neutrophils assessed as reduction in cell viability up to 10 uM by LDH release assay; format: cell-based; conditions: neutrophil
Procedure, shortened: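 Neutrophils held in Ca2+-free HBSS, pH 7.4, at 4 °C before use. Compounds tested up to 10 μM. Membrane damage scored as LDH in cell-free medium, expressed as a percentage of total LDH release.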

[4] = Cytotoxicity against rat RBL2H3 cells assessed as reduction in cell viability by MTT assay; format: cell-based; conditions: rbl-2h3
Procedure, shortened: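 Viability of RBL-2H3 cells by MTT, run alongside the degranulation assay. Cells cultured in DMEM/F12 with 10% FBS and exposed to compound at 0–64 μM.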

RBL-2H3 = assay: Anti-inflammatory activity in rat RBL2H3 cells assessed as inhibition of beta-hexosaminidase release at 1 to 64 uM after 48 hrs by degranulation assay relative to control; format: functional, cell-based
Procedure, shortened: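 RBL-2H3 cells grown in DMEM/F12 with 10% FBS, seeded at 10^4 cells/well, exposed to compound (0, 1, 4, 16, 64 μM) for 48 h. Sensitized overnight with anti-DNP IgE ([…]), washed in Tyrode's buffer, then challenged with DNP-BSA (0.1 μg/mL) for 1 h. Reaction stopped on ice. Supernatant incubated 1 h with p-nitrophenyl-N-acetyl-D-glucosaminide (0.1 M, citrate buffer), stopped with bicarbonate, read at 405 nm. Release % = (sample − background)/(total lysate − background) × 100. Dexamethasone 100 nM as positive control.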

[5] = Antidegranulation activity in rat RBL2H3 cells assessed as inhibition of DNP-BSA-stimulated beta-hexosaminidase release

Compound	IC50 (Neutrophil [1])	IC50 (Neutrophil [2])	other results
C[C@H](CC[C@@]1(O)O[C@H]2C[C@H]3[C@@H]4C[C@H](O[C@@H]5O[C@H](C)[C@@H](O)[C@H](O[C@@H]6OC[C@@H](O)[C@H](O)[C@H]6O)[C@H]5O)[C@H]5C[C@@H](O)CC[C@]5(C)[C@H]4CC[C@]3(C)[C@H]2[C@@H]1C)CO[C@@H]1O[C@H](CO)[C@@H](O)[C@H](O)[C@H]1O	> 10 µM	–	–
CC1=C(CC[C@@H](C)CO[C@@H]2O[C@H](CO)[C@@H](O)[C@H](O)[C@H]2O)O[C@H]2C[C@H]3[C@@H]4C[C@H](O[C@@H]5O[C@H](C)[C@@H](O)[C@H](O[C@@H]6OC[C@@H](O)[C@H](O)[C@H]6O)[C@H]5O)[C@H]5C[C@@H](O)CC[C@]5(C)[C@H]4CC[C@]3(C)[C@@H]12	> 10 µM	–	–
CC(C)(C)C(=O)Oc1ccc(S(=O)(=O)Nc2ccccc2C(=O)NCC(=O)O)cc1 [SIVELESTAT]	–	50 µM	–
C[C@@H]1CC[C@@]2(OC1)O[C@H]1C[C@H]3[C@@H]4C[C@H](O[C@@H]5O[C@H](C)[C@@H](O)[C@H](O)[C@H]5O)[C@H]5C[C@@H](O)CC[C@]5(C)[C@H]4CC[C@]3(C)[C@H]1[C@@H]2C	7 µM	3.7 µM	Activity [3]: Non-toxic
CO[C@]1(CC[C@@H](C)CO[C@@H]2O[C@H](CO)[C@@H](O)[C@H](O)[C@H]2O)O[C@H]2C[C@H]3[C@@H]4C[C@H](O[C@@H]5O[C@H](C)[C@@H](O)[C@H](O[C@@H]6OC[C@@H](O)[C@H](O)[C@H]6O)[C@H]5O)[C@H]5CC(=O)CC[C@]5(C)[C@H]4CC[C@]3(C)[C@H]2[C@@H]1C	> 10 µM	–	–
C[C@H](C/C=C1/O[C@H]2C[C@H]3[C@@H]4C[C@H](O[C@@H]5O[C@H](C)[C@@H](O)[C@H](O[C@@H]6OC[C@@H](O)[C@H](O)[C@H]6O)[C@H]5O)[C@H]5C[C@@H](O)CC[C@]5(C)[C@H]4CC[C@]3(C)[C@H]2[C@@]1(C)O)CO[C@@H]1O[C@H](CO)[C@@H](O)[C@H](O)[C@H]1O	> 10 µM	–	–
C[C@@H]1CC[C@@]2(OC1)O[C@H]1C[C@H]3[C@@H]4C[C@H](O)[C@H]5C[C@@H](O[C@@H]6O[C@H](CO)[C@@H](O[C@H]7O[C@@H](C)[C@H](O)[C@@H](O)[C@H]7O)[C@H](O)[C@H]6O[C@H]6O[C@@H](C)[C@H](O)[C@@H](O)[C@H]6O)CC[C@]5(C)[C@H]4CC[C@]3(C)[C@H]1[C@@H]2C	> 10 µM	–	–
c1ccc2c(c1)[I+]c1ccccc1-2 [DIPHENYLENEIODONIUM]	0.8 µM	–	–
C[C@@H]1CC[C@@]2(OC1)O[C@H]1C[C@H]3[C@@H]4C[C@H](O)[C@H]5C[C@@H](O)CC[C@]5(C)[C@H]4CC[C@]3(C)[C@H]1[C@@H]2C [CHLOROGENIN]	6.1 µM	> 10 µM	–
CO[C@]1(CC[C@@H](C)CO[C@@H]2O[C@H](CO)[C@@H](O)[C@H](O)[C@H]2O)O[C@H]2C[C@H]3[C@@H]4C[C@H](O[C@@H]5OC[C@@H](O)[C@H](O[C@@H]6OC[C@@H](O)[C@H](O)[C@H]6O)[C@H]5O)[C@H]5C[C@@H](O)CC[C@]5(C)[C@H]4CC[C@]3(C)[C@H]2[C@@H]1C	> 10 µM	–	–

The next lines start with results.

IC50 (Neutrophil [1])	IC50 (Neutrophil [2])	Compound	other results
> 10 µM	–	C[C@H](CC[C@@]1(O)O[C@H]2C[C@H]3[C@@H]4C[C@H](O)[C@H]5C[C@@H](O[C@@H]6O[C@H](CO)[C@@H](O)[C@H](O)[C@H]6O[C@@H]6O[C@@H](C)[C@H](O)[C@@H](O)[C@H]6O)CC[C@]5(C)[C@H]4CC[C@]3(C)[C@H]2[C@@H]1C)CO[C@@H]1O[C@H](CO)[C@@H](O)[C@H](O)[C@H]1O	–
7.6 µM	4.4 µM	C[C@@H]1CC[C@@]2(OC1)O[C@H]1C[C@H]3[C@@H]4C[C@H](O[C@@H]5OC[C@@H](O)[C@H](O)[C@H]5O)[C@H]5C[C@@H](O)CC[C@]5(C)[C@H]4CC[C@]3(C)[C@H]1[C@@H]2C	Activity [3]: Non-toxic
4 µM	1 µM	C[C@@H]1CC[C@@]2(OC1)O[C@H]1C[C@H]3[C@@H]4C[C@H](O[C@@H]5O[C@H](C)[C@@H](O)[C@H](O[C@@H]6OC[C@@H](O)[C@H](O)[C@H]6O)[C@H]5O)[C@H]5C[C@@H](O)CC[C@]5(C)[C@H]4CC[C@]3(C)[C@H]1[C@@H]2C	–
> 10 µM	4.2 µM	C[C@@H]1CC[C@@]2(OC1)O[C@H]1C[C@H]3[C@@H]4C[C@H](O[C@@H]5OC[C@@H](O)[C@H](O[C@@H]6OC[C@@H](O)[C@H](O)[C@H]6O)[C@H]5O)[C@H]5C[C@@H](O)CC[C@]5(C)[C@H]4CC[C@]3(C)[C@H]1[C@@H]2C	Activity [4]: Active; Activity [3]: Non-toxic; Activity (RBL-2H3): inactive
> 10 µM	–	CC1=C(C(O)C[C@@H](C)CO[C@@H]2O[C@H](CO)[C@@H](O)[C@H](O)[C@H]2O)O[C@H]2C[C@H]3[C@@H]4C[C@H](O[C@@H]5O[C@H](C)[C@@H](O)[C@H](O[C@@H]6OC[C@@H](O)[C@H](O)[C@H]6O)[C@H]5O)[C@H]5C[C@@H](O)CC[C@]5(C)[C@H]4CC[C@]3(C)[C@@H]12 (stereo partly specified)	–
> 10 µM	–	C[C@H](CC[C@@]1(O)O[C@H]2C[C@H]3[C@@H]4C[C@H](O)[C@H]5C[C@@H](O[C@@H]6O[C@H](CO)[C@@H](O)[C@H](O)[C@H]6O)CC[C@]5(C)[C@H]4CC[C@]3(C)[C@H]2[C@@H]1C)CO[C@@H]1O[C@H](CO)[C@@H](O)[C@H](O)[C@H]1O	–
> 10 µM	–	C[C@@H]1CC[C@@]2(OC1)O[C@H]1C[C@H]3[C@@H]4C[C@H](O[C@@H]5O[C@H](CO)[C@@H](O)[C@H](O)[C@H]5O)[C@H]5C[C@@H](O)CC[C@]5(C)[C@H]4CC[C@]3(C)[C@H]1[C@@H]2C	–
> 10 µM	–	C[C@@H]1CC[C@@]2(OC1)O[C@H]1C[C@H]3[C@@H]4C[C@H](O[C@@H]5O[C@H](C)[C@@H](O)[C@H](O)[C@H]5O)[C@H]5C[C@@H](O[C@@H]6O[C@H](CO)[C@@H](O)[C@H](O)[C@H]6O)CC[C@]5(C)[C@H]4CC[C@]3(C)[C@H]1[C@@H]2C	–
> 10 µM	–	C[C@H](CC[C@@]1(O)O[C@H]2C[C@H]3[C@@H]4C[C@H](O[C@@H]5O[C@H](C)[C@@H](O)[C@H](O)[C@H]5O)[C@H]5C[C@@H](O[C@@H]6O[C@H](CO)[C@@H](O)[C@H](O)[C@H]6O)CC[C@]5(C)[C@H]4CC[C@]3(C)[C@H]2[C@@H]1C)CO[C@@H]1O[C@H](CO)[C@@H](O)[C@H](O)[C@H]1O	–
> 10 µM	–	CO[C@]1(CC[C@@H](C)CO[C@@H]2O[C@H](CO)[C@@H](O)[C@H](O)[C@H]2O)O[C@H]2C[C@H]3[C@@H]4C[C@H](O[C@@H]5O[C@H](C)[C@@H](O)[C@H](O[C@@H]6OC[C@@H](O)[C@H](O)[C@H]6O)[C@H]5O)[C@H]5C[C@@H](O)CC[C@]5(C)[C@H]4CC[C@]3(C)[C@H]2[C@@H]1C	–
> 10 µM	3.2 µM	C[C@@H]1CC[C@@]2(OC1)O[C@H]1C[C@H]3[C@@H]4C[C@H](O[C@@H]5O[C@H](C)[C@@H](O)[C@H](O[C@@H]6OC[C@@H](O)[C@H](O)[C@H]6O)[C@H]5O)[C@H]5CC(=O)CC[C@]5(C)[C@H]4CC[C@]3(C)[C@H]1[C@@H]2C	Activity [3]: Non-toxic; Activity (RBL-2H3): inactive; inhibition of degranulation [5]: > 90%
> 10 µM	–	C[C@H]1CO[C@@]2(O[C@H]3C[C@H]4[C@@H]5C[C@H](O[C@@H]6O[C@H](C)[C@@H](O)[C@H](O[C@@H]7OC[C@@H](O)[C@H](O)[C@H]7O)[C@H]6O)[C@H]6C[C@@H](O)CC[C@]6(C)[C@H]5CC[C@]4(C)[C@H]3[C@@H]2C)[C@@H](O)C1	–
